Data set [1] can be described thus: Mean residence time in normal Sprague-Dawley rat at 10 mg/kg, po by HPLC method. The format is ADME, organism-based. Set-up: dose 10 mg/kg, route oral. The settings on record: in vivo. The method, boiled down:
(§1)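 Sprague-Dawley rats: diabetes induced by STZ 65 mg/kg i.p. in citrate buffer pH 4.5 (fasting glucose >11.1 mM at day 7). Insulin group received protamine zinc insulin 5 U/kg s.c. twice daily for 4 weeks. On day 35, overnight-fasted rats got GLB 10 mg/kg orally in 0.5% CMC-Na. Plasma GLB measured by HPLC with fluorescence detection (ex 308/em 360 nm). Non-compartmental analysis; n=6-7.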

A short description of data set [2]: AUC (0 to t) in normal Sprague-Dawley rat at 10 mg/kg, po by HPLC method. The format is ADME, organism-based. Set-up: dose 10 mg/kg, route oral. The note with it: plasma. The gist of the method: as §1
In data set [3] the test system is Jejunum. Put plainly: Drug absorption in normal Sprague-Dawley rat jejunum assessed as 200 uM BCRP inhibitor novobiocin-mediated increase in apparent effective permeability at 10 ug/ml measured at 45 mins of perfusion. The format is ADME, tissue-based. Set-up: scale not given: the % may be the effect or the level left. The settings on record: 0.75 h. The gist of the method: (§2)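 Normal rats underwent in situ single-pass jejunal perfusion: saline preperfusion at 0.2 mL/min, 37 °C, for 20 min, then K-H buffer with GLB 10 μg/mL with or without novobiocin 50 or 200 μM. Effluent was collected every 15 min. Peff (cm/min) was calculated from GLB loss and the absorptive area of the segment; n=5.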

Data set [4] is described as follows: AUC (0 to 60 mins) in insulin treated streptozotocin-induced diabetes mellitus Sprague-Dawley rat liver microsomes at 4 uM after 60 mins. The format is ADME. Set-up: dose 4 uM, time < 1 hr. The gist of the method:
(§3)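 Liver microsomes (0.5 mg/mL protein) from control, STZ-diabetic or insulin-treated diabetic rats, 0.01 M phosphate buffer pH 7.4, 4 μM GLB (methanol <1%); 5 min preincubation at 37 °C, started with NADPH regenerating system. Stopped with 1 M HCl at 0, 5, 15, 30, 45, 60 min. GLB depletion measured by HPLC-fluorescence. AUC by linear trapezoid; Clapp = initial dose/AUC0-t; t1/2 = 0.693/terminal slope. Triplicate incubations; 4-5 rats.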
For orientation: Liver microsomes are vesicles of endoplasmic reticulum, rich in cytochrome P450 enzymes.

Data set [5] can be described thus: Half life in normal Sprague-Dawley rat liver microsomes at 4 uM after 60 mins. The data set is classed as ADME. The method, boiled down:
as §3

The test system of data set [6] is Liver microsome. Put plainly: Drug metabolism in streptozotocin-induced diabetes mellitus Sprague-Dawley rat liver microsomes assessed as compound level at 4 uM after 60 mins (reference value: 2.0 +/- 0.13 ug/ml). The data set is classed as ADME. The note with it: 1 h.
Data set [7] in a line: Oral clearance in Sprague-Dawley rat model of streptozotocin-induced diabetes mellitus at 10 mg/kg, po by HPLC method. The note with it: in vivo. Set-up: dose 10 mg/kg, route oral. The format is ADME, organism-based. The method, boiled down: as §1
In data set [8] the test system is Jejunum. Put plainly: Drug absorption in normal Sprague-Dawley rat jejunum assessed as 200 uM BCRP inhibitor novobiocin-mediated increase in apparent effective permeability at 10 ug/ml measured at 90 mins of perfusion. The note with it: 1.5 h. The data set is classed as ADME, tissue-based. Set-up: scale not given: the % may be the effect or the level left. The method, boiled down:
as §2

Data set [9] in a line: Apparent oral volume of distribution in insulin treated Sprague-Dawley rat model of streptozotocin-induced diabetes mellitus at 10 mg/kg, po by HPLC method. The format is ADME, organism-based. Also on record: dose 10 mg/kg, route oral. The settings on record: in vivo. The method, boiled down: as §1
Data set [10] in a line: Oral clearance in normal Sprague-Dawley rat at 10 mg/kg, po by HPLC method. The data set is classed as ADME, organism-based. Set-up: dose 10 mg/kg, route oral. The settings on record: in vivo. The gist of the method: (§4)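 Rats given STZ 65 mg/kg i.p. in citrate buffer pH 4.5 (controls got buffer); diabetic if fasting glucose >11.1 mM at day 7; insulin group got protamine zinc insulin 5 U/kg s.c. twice daily for 4 weeks. On day 35, overnight-fasted rats dosed orally with 10 mg/kg in 0.5% CMC-Na; plasma by ethyl acetate extraction, HPLC fluorescence (ex 308/em 360 nm); non-compartmental analysis; n=6-7, mean ± S.D.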

The nature of data set [11]: Apparent oral volume of distribution in normal Sprague-Dawley rat at 10 mg/kg, po by HPLC method. The format is ADME, organism-based. Set-up: dose 10 mg/kg, route oral. The settings on record: in vivo. The method, boiled down:
as §1

Data set [12] in a line: AUC (0 to t) in Sprague-Dawley rat model of streptozotocin-induced diabetes mellitus at 10 mg/kg, po by HPLC method. The data set is classed as ADME, organism-based. Also on record: dose 10 mg/kg, route oral. The settings on record: in vivo. The method, boiled down: as §1
Data set [13] has as its system Jejunum. Put plainly: Drug absorption in normal Sprague-Dawley rat jejunum at 10 ug/ml in presence of 50 to 200 uM BCRP inhibitor novobiocin. The data set is classed as ADME, tissue-based. The note with it: in vivo. The method, boiled down:
as §2

Data set [14] deals with Liver microsome. Put plainly: Apparent hepatic clearance in normal Sprague-Dawley rat liver microsomes assessed per mg protein at 4 uM after 60 mins. The data set is classed as ADME. The settings on record: 1 h. The gist of the method: as §3
Data set [15] in a line: Tmax in Sprague-Dawley rat model of streptozotocin-induced diabetes mellitus at 10 mg/kg, po by HPLC method. Also on record: dose 10 mg/kg, route oral. The data set is classed as ADME, organism-based. The note with it: in vivo. The gist of the method: as §4
The nature of data set [16]: Terminal elimination half life in insulin treated Sprague-Dawley rat model of streptozotocin-induced diabetes mellitus at 10 mg/kg, po by HPLC method. The data set is classed as ADME, organism-based. Set-up: dose 10 mg/kg, route oral. The note with it: in vivo, read-out: beta t1/2 (converted). The gist of the method: as §4
The subject of data set [17] is Jejunum. The experiment in a line: Drug absorption in streptozotocin-induced diabetes mellitus Sprague-Dawley rat jejunum at 10 ug/ml after 30 mins of in situ single-pass perfusion relative to normal rat. The format is ADME, tissue-based. The note with it: in vivo, 0.5 h. The gist of the method:
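In situ single-pass jejunal perfusion in anaesthetized control and STZ-diabetic rats. The segment was preperfused with 0.9% saline at 0.2 mL/min, 37 °C, for 20 min, then perfused with K-H buffer containing GLB 10 μg/mL. Effluent was collected at 15-min intervals after a 30-min steady state. Cumulative absorption was calculated from GLB loss (HPLC); n=5.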

Data set [18] is described as follows: Drug excretion in normal Sprague-Dawley rat feces at 10 mg/kg, po by HPLC method. The format is ADME, organism-based. Set-up: dose 10 mg/kg, route oral. The settings on record: faeces, read-out: Drug excretion. The gist of the method: (§5)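 STZ-diabetic (65 mg/kg i.p.), insulin-treated or control rats were dosed with GLB 10 mg/kg orally on day 35 after overnight fast. Urine and feces were collected in metabolic cages at 6-h intervals to 36 h. For bile, the common bile duct was cannulated under pentobarbital and bile collected to 12 h. GLB measured by HPLC-fluorescence and expressed as % of dose.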

Data set [19] in a line: Apparent oral volume of distribution in Sprague-Dawley rat model of streptozotocin-induced diabetes mellitus at 10 mg/kg, po by HPLC method. The format is ADME, organism-based. Set-up: dose 10 mg/kg, route oral. The note with it: in vivo. The gist of the method:
as §1

The test system of data set [20] is Liver microsome. Put plainly: Apparent hepatic clearance in insulin treated streptozotocin-induced diabetes mellitus Sprague-Dawley rat liver microsomes assessed per mg protein at 4 uM after 60 mins. The data set is classed as ADME. The settings on record: 1 h. The method, boiled down:
as §3

Data set [21] in a line: Drug excretion in urine of insulin treated Sprague-Dawley rat model of streptozotocin-induced diabetes mellitus at 10 mg/kg, po by HPLC method. The format is ADME, organism-based. Also on record: dose 10 mg/kg, route oral. The note with it: read-out: Drug excretion. The gist of the method: as §5
Data set [22] can be described thus: Mean residence time in insulin treated Sprague-Dawley rat model of streptozotocin-induced diabetes mellitus at 10 mg/kg, po by HPLC method. The data set is classed as ADME, organism-based. Also on record: dose 10 mg/kg, route oral. The note with it: in vivo. The gist of the method:
as §1

Data set [23] in a line: Drug excretion in urine of Sprague-Dawley rat model of streptozotocin-induced diabetes mellitus at 10 mg/kg, po by HPLC method. The format is ADME, organism-based. Also on record: dose 10 mg/kg, route oral. The settings on record: read-out: Drug excretion. The gist of the method: as §5
A short description of data set [24]: AUC (0 to 60 mins) in normal Sprague-Dawley rat liver microsomes at 4 uM after 60 mins. The data set is classed as ADME. Also on record: time < 1 hr, dose 4 uM. The method, boiled down:
as §3

Usually CL/F stands for clearance divided by bioavailability, as obtained after extravascular dosing. By Vd/F is commonly meant the apparent distribution volume after extravascular dosing. Broadly, the Tmax is the time from dosing to the highest level.

As to `COc1ccc(Cl)cc1C(=O)NCCc1ccc(S(=O)(=O)NC(=O)NC2CCCCC2)cc1` [GLYBURIDE], the MRT in data set [1] came out at 7.23 h; in data set [22] it was 8.15 h. The AUC(0-t) in [2] was 2350 ng·h/mL; in data set [12], 13300 ng·h/mL. Further, the Activity in the data set with Jejunum [3] stood at 25%; with Jejunum [8], 32%. Besides, the AUC(0-t) at 1 h, 4 µM in data set [4] is 357 ng·h/mL; in data set [24], 307 ng·h/mL. Also, in data set [5], the half-life at 4 µM is 0.207 h. Also, in the data set with Liver microsome [6], the Drug uptake turned out to be 0.52 µg/mL. The CL/F in [7] was 12 mL/min/kg; in data set [10], 65.5 mL/min/kg. For the same compound, the Vd/F in data set [9] worked out at 36.8 L/kg; in data set [11], 25.7 L/kg; in data set [19], 6.36 L/kg. The results for the Drug absorption entry in the data set with Jejunum [13] and in the data set with Jejunum [17] were “Active” and 35%, respectively. Also, the CLH(app) turned out to be 205 µL/min/mg in the data set with Liver microsome [14] and 176 µL/min/mg in the data set on Liver microsome [20]. For the same compound, the Tmax in data set [15] was determined as 7.2 h. In addition, in data set [16], the half-life is 8.18 h. Moreover, the dose excreted was determined as 72% in [18], 0.019% in data set [21] and 0.023% in data set [23].

For the origin of these results see ChEMBL document CHEMBL3525979, “Combined contributions of impaired hepatic CYP2C11 and intestinal breast cancer resistance protein activities and expression to increased oral glibenclamide exposure in rats with streptozotocin-induced diabetes mellitus” (Drug Metab Dispos, 2012).
